PGC1a acetyl inh: inhibitors of PGC1a acetylation signal, primary screen, cell-based, U2OS, AlphaScreen, inhibitor mode. AlphaScreen anti-acetyl-lysine; with virally co-expressed GCN5 acetyltransferase. inhibition, % at 15.6 µM. 0.17% of 350,000 active. AID 651687, 2012;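 active = every replicate shows inhibition of at least 40%; inconclusive = mean inhibition at least 40% but some replicate below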;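 note: 0% = neutral control wells and 100% = positive control wells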
FN deposit inh: inhibitors of fibronectin matrix deposition, primary screen, AH1F cells, Alexa488-fibronectin fluorescence, plate reader. AID 743247, 2014. AH1F fibroblasts, overnight. 0.086% of 350,000 active. inhibition, % at 12.6 µM;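 active = mean inhibition across replicates of 30% or more, regardless of how many single replicates reach that level; inconclusive = mean under 30% yet at least half of replicates reach 30%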;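 note: positive control wells lacked labelled fibronectin entirely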
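test system = AH1F fibroblasts assembling fluorescent fibronectin matrix | quantity = 10000 AH1F cells per well | buffer or medium = DMEM plus 2% serum, read in PBS | doses = single dose, pinned | incubation = 1 h cell attachment, overnight exposure to compound and label | detection = fluorescence at 485 nm excitation, 525 nm emission | read-out basis = inhibition from reduced deposited-fibronectin fluorescence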
EWS-Fli inh: EWS/Fli-driven NR0B1 reporter inhibitors, primary screen, A673 cells, NR0B1 luciferase, luminescence, MLPCN library; inhibition, % at 12.6 µM; viability-normalised; 0.67% of 350,000 active;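 active = mean inhibition of at least 50% after viability correction, with every replicate also passing that limit; inconclusive = mean reaches 50% but only one of two replicates passes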;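 note: firefly luciferase signal divided by Alamar Blue viability fluorescence both relative to DMSO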
HIV Env fusion: inhibitors of HIV-1 Env-driven cell-cell fusion, primary screen, HeLa-JRFL effector, CEM21 target cells, luciferase | inhibition, % at 12.3 µM | 1.1% of 360,000 active | AID 651610, 2012;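 active = mean replicate inhibition score of at least 50 and every replicate individually at or above 50; inconclusive = only one of the two criteria met; inactive = mean below 50 and not all replicates reaching 50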;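 note: 0% = plate neutral controls and 100% = maraviroc near 300 nM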
PAX8 inh HTS: inhibitors of PAX8-driven TPO luciferase reporter, primary screen, RMG-I cells, single concentration. SteadyGlo, 24 h. inhibition, % at 12.6 µM. 1.2% of 360,000 active;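 active = mean replicate inhibition at least 60% with every replicate also reaching 60%; inconclusive = only one of the two criteria is met; inactive = mean below 60% and not all replicates reaching 60%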;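 note: luciferase light reporting Pax8 driven TPO promoter activity; plate controls were median of neutral control wells for no effect and mitoxantrone controls for full effect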
FGF22 binding: binders of human FGF22 protein, primary screen, FGF22 synaptogenesis inhibitor project, biophysical, thermal shift, single point. Fibroblast growth factor 22 (Homo sapiens), Q9HCT0. recombinant FGF22 thermal shift, SYPRO orange fluorescence; percent of sucrose octasulfate shift, DMSO zero. activity (Tm shift, normalised), % at 9.99 µM. 1.5% of 340,000 active;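 active = mean Tm shift, scaled 0 neutral to 100 positive control, at about 1.3% or above, every replicate too, limit read from the data; inconclusive = no clear call, values can overlap the other calls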
Target sequence (Q9HCT0 whole entry, looked up): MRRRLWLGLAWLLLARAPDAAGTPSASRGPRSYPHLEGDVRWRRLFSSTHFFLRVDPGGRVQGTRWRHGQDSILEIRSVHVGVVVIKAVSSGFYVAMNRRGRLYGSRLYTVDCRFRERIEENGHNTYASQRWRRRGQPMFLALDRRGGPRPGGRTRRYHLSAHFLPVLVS
The depositor's hits bear a star; ? = inconclusive; . = no result given; [ ] = another dose, or the depositor's remark. Only some compounds are listed: those with a hit (about 3.1% of all), similar ones and a draw of the others.

SMILES	PGC1a acetyl inh	FN deposit inh	EWS-Fli inh	HIV Env fusion	PAX8 inh HTS	FGF22 binding
C[C@@H]1CCC(=O)N(C[C@@H](C)CSc2ccc(Br)cc2)CC1	-5.9	-20.6	-14.1	.	-2.6	43.5*
CCOC(=O)c1ccc2nc(Nc3nc4ccc(F)cc4s3)sc2c1	.	5.0	79.9*	14.0	49.0	0.4
C[C@H](CO)N1C[C@H](C)[C@H](CN(C)C(=O)Nc2cccc3ccccc23)Oc2ccc(NC(=O)CCCCCC(=O)Nc3ccccc3N)cc2CC1=O	-1.0	.	10.1	36.2[16.7 µM]	11.9	0.1
O=C(N[C@@H]1CC[C@@H](CCNS(=O)(=O)c2ccc(F)cc2)O[C@H]1CO)C1CCC1	1.1	-6.5	3.0	4.2[16.7 µM]	-1.2	-0.1
Cc1cc(=O)[nH]c(SCC(=O)NC(C)C2CC3CCC2C3)c1C#N (stereo unspecified)	.	-1.0	0.2	-4.3	1.1	43.7*
COc1ccccc1CNC(=O)C[C@H]1C[C@@H]2c3cc(NS(=O)(=O)c4ccc(F)cc4)ccc3O[C@@H]2[C@H](CO)O1	-4.4	.	-1.7	94.4*[16.7 µM]	-6.0	-0.2
COc1cc(OC)cc(C(=O)N[C@H](C(=O)OCC(=O)c2c[nH]c3ccccc23)C(C)C)c1	-2.0	13.9	12.9	.	29.8	0.1
CCC(=O)N(C)C[C@@H]1Oc2ncc(-c3ccc(C)cc3)cc2C(=O)N([C@@H](C)CO)C[C@H]1C	4.6	-6.1	1.4	19.0[16.7 µM]	.	0.0
Cc1onc(C(=O)N2CCN(C(c3ccccc3)c3ccccc3)CC2)c1[N+](=O)[O-]	.	26.6	27.5	-2.3	97.5*	-0.2
COC(=O)c1cc(NC(=O)c2cc3ccccc3o2)cc(C(=O)OC)c1	8.3	1.6	7.7	-14.4	-17.2	0.2
CC1(C)CC(NC(=S)NC2CC2)CC(C)(C)N1	13.9	-23.8	5.0	-4.6	3.1	43.4*
CCCNC(=O)C[C@@H]1CC[C@H]2[C@@H](COC[C@H](O)CN2CC2CCCCC2)O1	-6.9	-7.4	.	.	.	-0.2
COc1cccc(NC(=O)C(NCCc2ccc(S(N)(=O)=O)cc2)c2ccccc2)c1 (stereo unspecified)	-10.8	-7.8	11.1	4.9	74.4*	-0.2
Cc1ccc(C(=O)Nc2cnc3ccccc3c2)cc1	11.4	0.5	.	93.8*	90.3*	.
NNC(=O)C1CCCN1S(=O)(=O)c1ccc(Cl)cc1 (stereo unspecified)	-1.6	-3.6	-5.1	3.7	-9.1	43.1*
C[C@@]12C(=O)Nc3ccc(Br)cc3C(=O)N1[C@H]1c3cc(Br)ccc3OC[C@@H]1[C@@H]2c1ccccc1	.	-1.9	9.7	63.1*	31.3	0.2
O=C(c1cccnc1Cl)N1CCOCC1	1.9	12.8	7.4	-2.4	12.6	43.6*
CCOc1ccc(Br)cc1C1=CC(=O)C[C@H](c2ccc(OC)cc2)C1	.	9.9	57.4*	37.3	30.8	0.2
COc1ccc2c3c(n(C)c2c1)[C@@H](CO)N(Cc1ccccn1)CC31CN(C(=O)NC(C)C)C1	3.5	.	-11.0	.	.	-0.1
Cc1ccccc1C(=O)N1CCC(C(=O)OCC(=O)Nc2cccc([N+](=O)[O-])c2C)CC1	2.9	6.3	-2.4	-9.8	-2.2	0.1
COc1cccc(-n2nc(C(N)=O)c(O)cc2=O)c1	3.8	1.5	2.3	-0.2	-13.5	43.4*
Cc1ccc(NC(=O)/C=C/c2cccc(C(F)(F)F)c2)cc1	.	0.9	-29.4	18.1	-5.3	17.6*
COC(=O)C1CCC(=O)N1C(c1ccc(OC)cc1)c1cc(OC)c(OC)c(OC)c1 (stereo unspecified)	-0.6	-25.6	40.4	20.0	75.5*	-0.2
C[C@H]1CN([C@@H](C)CO)S(=O)(=O)c2ccc(Br)cc2O[C@@H]1CN(C)C(=O)C1CCCCC1	-3.8	-26.1	1.8	54.3[16.7 µM]	.	.
CCC(=O)NC(c1cc(Cl)c2cccnc2c1O)C(C)C (stereo unspecified)	12.8	4.7	14.2	48.6	46.4	0.0
SMILES	PGC1a acetyl inh	FN deposit inh	EWS-Fli inh	HIV Env fusion	PAX8 inh HTS	FGF22 binding
Cc1nc2ccccn2c1C(=O)NNS(=O)(=O)c1ccc(C(C)(C)C)cc1	.	-12.1	.	72.1*	23.7	.
CCC(=O)NC(c1ccc(C)cc1)c1cc([N+](=O)[O-])c2cccnc2c1O (stereo unspecified)	7.2	-0.1	.	25.9	12.3	.
CN(C)C(=O)C[C@H]1CC[C@H](NS(=O)(=O)c2ccccc2)[C@@H](CO)O1	7.5	-2.6	17.3	3.5[16.7 µM]	-20.0	-0.4
C[C@@H]1CN([C@H](C)CO)C(=O)Cc2cc(NC(=O)Nc3ccccc3)ccc2O[C@@H]1CN(C)S(=O)(=O)c1cccs1	-2.2	.	13.4	13.3[16.7 µM]	6.4	-0.9
O=C(CSc1nc(O)cc(=O)n1-c1ccccc1)Nc1nc2ccccc2s1	-13.1	-1.5	-4.0	66.6*	15.5	0.1
COc1ccc(C)cc1NC(=O)C1CCCN(S(=O)(=O)c2cccc3nonc23)C1 (stereo unspecified)	.	6.2	-2.0	.	141.0*	-0.1
COC(=O)CN1C(=S)N(c2ccc(F)cc2)C(=O)C1CC(=O)Nc1ccc(F)cc1 (stereo unspecified)	-12.8	-3.1	11.3	5.1	0.0	-0.1
O=C(Nc1ccccc1F)N1CCCCN2[C@H](CO)[C@@H](c3ccc(C#Cc4ccccc4)cc3)[C@H]2C1	-41.9	.	.	.	66.1*	-0.6
C[C@@H]1CN([C@H](C)CO)C(=O)c2cc(NC(=O)C3CCCCC3)ccc2O[C@H]1CN(C)Cc1ccncc1	.	.	-0.4	27.7[16.7 µM]	-12.9	0.2
COc1ccc(/C=N/NC(=O)c2c(C)nnn2-c2nonc2N)cc1OC	.	-2.9	-0.8	1.7	14.0	43.3*
C=CC[C@@H](CC(=O)N(CCO)Cc1ccccc1)C(=O)N[C@@H](COC(=O)[C@@H](CC=C)Cc1ccc(F)cc1)Cc1c[nH]c2ccccc12	.	-7.9	-6.4	-31.4	50.2	0.1
C[C@H](CO)N1C[C@H](C)[C@H](CN(C)C(=O)c2ccccc2)OCCCC[C@H](C)Oc2ccc(NC(=O)Nc3ccc(C(F)(F)F)cc3)cc2C1=O	-8.1	.	-6.8	47.1[16.7 µM]	104.1*	-0.4
O=C1CC(c2ccccc2)Oc2cc(O)cc(O)c21 (stereo unspecified)	-8.4	.	-22.1	.	.	-0.1
C[C@@H]1CCCCO[C@H](CN(C)Cc2ccc(C(=O)Nc3ccccc3N)cc2)[C@@H](C)CN([C@H](C)CO)C(=O)c2cc(NS(=O)(=O)c3ccccc3)ccc2O1	5.2	-7.2	-4.5	.	21.6	-0.3
O=C(Cc1ccccn1)NCC[C@@H]1CC[C@H](NC(=O)Nc2ccc(C(F)(F)F)cc2)[C@@H](CO)O1	50.3*	-4.8	-10.8	6.3[16.7 µM]	84.5*	-0.1
O=P(c1ccccc1)(c1ccccc1)C(O)c1ccccn1 (stereo unspecified)	8.6	-9.2	-2.7	5.7	-5.3	0.0
Cc1ccc(NC(=O)c2ccc([N+](=O)[O-])o2)cc1S(=O)(=O)N1CCOCC1	-190.7	.	48.8	-202.7	84.0*	42.6
CN(C)CC(=O)N1[C@@H]2Cn3c(ccc(C4=CCCC4)c3=O)[C@H]1[C@@H](C(=O)NCC1CCCCC1)[C@@H]2CO	.	.	-3.4	.	.	-0.3
CCOc1ccc(C(CN2CCOCC2)C(C)=O)cc1OC (stereo unspecified)	.	13.3	6.5	2.4	101.8*	-0.1

Screens: PubChem BioAssay, Broad Institute
